According to BindingDB's records for doi:10.1021/jm000929u (Universidad Complutense, 2001):

These compounds were tested against T1, 5-hydroxytryptamine receptor 1A (Rattus norvegicus, UniProt P19327) (assay: In vitro binding affinity towards 5-hydroxytryptamine 1A receptor was determined using radioligand [3H]-8-OH-DPAT).
T1 sequence (P19327 whole entry): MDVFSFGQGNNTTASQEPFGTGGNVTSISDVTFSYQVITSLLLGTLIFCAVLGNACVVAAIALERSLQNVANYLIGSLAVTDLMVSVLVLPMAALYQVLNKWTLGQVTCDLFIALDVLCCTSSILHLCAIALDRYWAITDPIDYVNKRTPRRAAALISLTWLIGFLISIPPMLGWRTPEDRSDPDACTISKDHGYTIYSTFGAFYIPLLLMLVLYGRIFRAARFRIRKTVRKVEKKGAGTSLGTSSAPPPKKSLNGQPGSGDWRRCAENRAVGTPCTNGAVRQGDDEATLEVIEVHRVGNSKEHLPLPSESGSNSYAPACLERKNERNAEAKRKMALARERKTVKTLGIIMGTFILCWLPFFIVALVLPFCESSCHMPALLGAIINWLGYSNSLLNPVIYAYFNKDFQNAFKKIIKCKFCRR
Summary of the method: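 Rat (male Sprague-Dawley) cerebral cortex membranes, about 1 mg protein, incubated 15 min at 37 °C with 0.6 nM [3H]8-OH-DPAT plus competitor in 50 mM Tris-HCl with 10 nM clonidine and 30 nM prazosin, pH 7.4. Nonspecific binding with 10 µM 5-HT. Triplicates; GF/B filtration, scintillation counting; IC50 curve fit, Ki by Cheng-Prusoff; 2-4 experiments.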

Point of comparison: `O=c1n(CCCN2CCN(c3cccc(Br)c3)CC2)c(O)c2n1CCC2`, Ki 33 nM. Against it:
- N#Cc1ccccc1N1CCN(CCCn2c(O)c3n(c2=O)CCCC3)CC1 — the same, 33 nM
- Nc1cccc(N2CCN(CCCn3c(O)c4n(c3=O)CCC4)CC2)c1 — higher, > 1000 nM
- CCCNC(=O)c1ccccc1N1CCN(CCCn2c(O)c3n(c2=O)CCC3)CC1 — higher, > 1000 nM
- CC(C)C(=O)Nc1cccc(N2CCN(CCCn3c(O)c4n(c3=O)CCCC4)CC2)c1 — higher, > 1000 nM
